Assay results from ChEMBL document CHEMBL1641594, “Cytotoxicity of new polyfluorinated 1,4-naphtoquinones with diverse substituents in the quinone moiety” (Bioorg Med Chem, 2011).

Assays:
RPMI-8226 [1] = test: Ratio of compound IC50 to F-Cpd5 IC50 for human RPMI8226 cells; assay type: functional, cell-based
MCF7 [2] = test: Ratio of compound IC50 to F-Cpd5 IC50 for human MCF7 cells; assay type: functional, cell-based
RPMI-8226 [3] = test: Cytotoxicity against human RPMI8226 cells after 72 hrs by MTT assay; assay type: functional, cell-based; conditions: RPMI-8226, 72 h
Procedure, shortened: (§1)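 RPMI 8226, MCF-7, LMTK and primary mouse fibroblasts (PMF) were seeded at ~2000 cells per well and preincubated 24 h at 37 °C, 5% CO2, in IMDM or RPMI 1640. Compounds were then added and cells incubated a further 72 h. Viable cells were quantified by MTT colorimetric assay, and the concentration giving 50% growth inhibition (IC50) was derived. Values are mean ± SD of at least three independent experiments.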

MCF7 [4] = test: Cytotoxicity against human MCF7 cells after 72 hrs by MTT assay; assay type: functional, cell-based; conditions: MCF7, 72 h; procedure, shortened: as §1
[5] = Cytotoxicity against mouse LMTK cells after 72 hrs by MTT assay; assay type: cell-based; conditions: L-M(TK-); procedure, shortened: as §1
[6] = Cytotoxicity against PMF after 72 hrs by MTT assay; design: species or system Mus musculus; procedure, shortened: as §1
MCF7 [7] = test: Ratio of IC50 for human MCF7 cellss to IC50 for human RPMI8226 cells; assay type: functional
Salmonella typhimurium [8] = test: Reduction of spontaneous mutagenesis in histidine-dependent Salmonella Typhimurium TA102 harboring histidine operon mutant assessed as concentration required to suppress 100% to 50% mutagenesis after 48 hrs by Ames test; assay type: functional, organism-based, Salmonella enterica subsp. enterica serovar Typhimurium; conditions: Salmonella enterica, TA102, 48 h
Procedure, shortened: (§2)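 S. typhimurium TA102 Ames test without metabolic activation. Single colony grown 15 h at 37 °C with shaking in LB with ampicillin (50 µg/ml) and tetracycline (2 µg/ml). Overnight culture mixed with compound at varied concentrations, with or without 3 mM H2O2, in 0.6% top agar at 42 °C. Poured onto minimal 0.2% glucose plates, incubated 48 h at 37 °C, revertants counted. Untreated revertant count set as 100%. At least three independent experiments.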

Salmonella typhimurium [9] = test: Reduction of spontaneous mutagenesis in histidine-dependent Salmonella Typhimurium TA102 harboring histidine operon mutant assessed as inhibition of H2O2-induced formation of mutants from 100% to 50% of revertants after 48 hrs by Ames test; assay type: functional, organism-based, Salmonella enterica subsp. enterica serovar Typhimurium; conditions: Salmonella enterica, TA102, 48 h; procedure, shortened: as §2
Salmonella typhimurium [10] = test: Reduction of spontaneous mutagenesis in histidine-dependent Salmonella Typhimurium TA102 harboring histidine operon mutant assessed as inhibition of H2O2-induced formation of mutants from 150% to 100% of revertants after 48 hrs by Ames test; assay type: functional, organism-based, Salmonella enterica subsp. enterica serovar Typhimurium; conditions: Salmonella enterica, TA102, 48 h; procedure, shortened: as §2
[11] = Cytotoxicity against PMF at 25 ug/ml after 72 hrs by MTT assay; conditions: mouse, PMF cells; read-out: INH
Procedure, shortened: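 Cells (~2000 per well) were preincubated 24 h at 37 °C, 5% CO2, in IMDM or RPMI 1640, then exposed to compound for 72 h with MTT read-out. Where cytotoxicity was low, percent growth inhibition at the highest concentration tested was recorded instead of an IC50. Values are mean ± SD of at least three independent experiments.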

[12] = Cytotoxicity against mouse LMTK cells at 30 uM after 72 hrs by MTT assay; assay type: cell-based
[13] = Cytotoxicity against PMF at 25 ug/ml after 72 hrs by MTT assay; conditions: mouse

Compound | Ratio IC50 (RPMI-8226 [1]) | Ratio IC50 (MCF7 [2]) | IC50 (RPMI-8226 [3]) [µM] | IC50 (MCF7 [4]) [µM] | IC50 [5] [µM] | IC50 [6] [µM] | Ratio IC50 (MCF7 [7]) | IC50 (Salmonella typhimurium [8]) [µM] | IC50 (Salmonella typhimurium [9]) [µM] | IC50 (Salmonella typhimurium [10]) [µM] | cytotoxicity at 72 h, 25 ug/ml [11] [%] | Activity [12] [%] | activity at 25 ug/ml [13] [%]
CC(C)(C)NC1=C(F)C(=O)c2c(F)c(F)c(F)c(F)c2C1=O | 2 | 2 | – | – | – | – | – | – | – | – | – | – | –
CCN(CC)C1=C(F)C(=O)c2c(F)c(F)c(F)c(F)c2C1=O | 2 | 2 | – | – | – | – | – | – | – | – | – | – | –
CCNC1=C(F)C(=O)c2c(F)c(F)c(F)c(F)c2C1=O | 2 | 2 | – | – | – | – | – | – | – | – | – | – | –
O=C1C(F)=C(Nc2ccccc2)C(=O)c2c(F)c(F)c(F)c(F)c21 | 2 | 2 | – | – | – | – | – | – | – | – | – | – | –
O=C1C(F)=C(NCCO)C(=O)c2c(F)c(F)c(F)c(F)c21 | – | 13 | 1.2 | 5.8 | 11.7 | 3.3 | 4.8 | 54 | 44.9 | 26 | – | – | –
COC1=C(OC)C(=O)c2c(F)c(F)c(F)c(F)c2C1=O | – | 13 | 0.96 | 6 | 8.6 | 18.9 | 6 | 198 | 53.8 | 38.3 | – | – | –
CN(CCO)C1=C(F)C(=O)c2c(F)c(F)c(F)c(F)c2C1=O | – | 13 | 5.6 | 2.4 | 44.5 | 24.9 | – | 37.6 | 30.2 | 3.4 | – | – | –
O=C1C(F)=C(N2CCOCC2)C(=O)c2c(F)c(F)c(F)c(F)c21 | – | 13 | 6 | 5.7 | 30 | – | – | 131 | 169 | 54 | 45 | 50 | 45
O=C1C(F)=C(N(CCO)CCO)C(=O)c2c(F)c(F)c(F)c(F)c21 | – | 13 | 5.1 | 7.5 | 52.7 | 34 | – | 275 | 45.3 | 2.9 | – | – | –
O=C1C=C(SCCO)C(=O)c2c(F)c(F)c(F)c(F)c21 | 5.3 | – | 2.9 | 12.8 | 25 | 30 | – | 26.1 | 23.5 | 12.7 | – | – | –
COC1=C(F)C(=O)c2c(F)c(F)c(F)c(F)c2C1=O | – | – | 4 | 26.5 | 13.7 | 8.9 | – | 39 | 20 | 2.8 | – | – | –
